Assay results from ChEMBL document CHEMBL4765486, “Novel Nonsecosteroidal Vitamin D Receptor Modulator Combined with Gemcitabine Enhances Pancreatic Cancer Therapy through Remodeling of the Tumor Microenvironment” (J Med Chem, 2021).
The source made the active and inactive calls. Unless noted, the calls are words filed in the database; no cut-off is given here.

Experiments:
LTC-14 [1] = assay: Inhibition of rat LTC-14 cells activation assessed as reduction in ECM deposition resulting in doxorubicin accumulation in PSC spheres pretreated with compounds followed by doxorubicin addition by laser confocal microscopy analysis; type: functional, cell-based
Method in brief: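 LTC-14 cells were grown in 3D culture to form PSC spheres and treated with compounds. Fluorescent doxorubicin was then added, and its penetration into the spheres was imaged by laser confocal microscopy. Three repeats, versus untreated control.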

LTC-14 [2] = assay: Inhibition of rat LTC-14 cells activation assessed as inhibition of PDGFA mRNA expression at 0.5 uM treated under conditioned media of DSL-6A/C1 cells for 24 hrs by q-PCR analysis; type: functional, cell-based
Method in brief: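 LTC-14 PSCs were exposed for 24 h to conditioned medium from rat DSL-6A/C1 cancer cells containing compound at 0.5 μM. Pdgfa, Pdgfb, Fgf2, Hgf and Periodin mRNA were quantified by RT-qPCR. Three repeats, mean ± SD versus CM alone.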

DSL-6A/C1 [3] = assay: Antiproliferative activity against rat DSL-6A/C1 cells assessed as reduction in cell viability at 0.5 uM treated with conditioned media of LTC-14 cells for 24 hrs by MTT assay; type: functional, cell-based
Method in brief: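 Rat pancreatic cancer DSL-6A/C1 cells were cultured in supernatant from LTC-14 PSCs (PSC-CM) with compound added at 0.5 μM for 24 h. Viability was then read by MTT: 4 h incubation with MTT (5 mg/mL stock), absorbance at 570 nm. Run in triplicate, compared with PSC-CM alone.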

[4] = molecular target: T1, Vitamin D3 receptor (Homo sapiens) (UniProt P11473); assay: Binding affinity to VDR (unknown origin) at 1 uM by fluorescence polarization assay relative to calcipotriol; conditions: filed as agonist
T1 sequence (whole entry): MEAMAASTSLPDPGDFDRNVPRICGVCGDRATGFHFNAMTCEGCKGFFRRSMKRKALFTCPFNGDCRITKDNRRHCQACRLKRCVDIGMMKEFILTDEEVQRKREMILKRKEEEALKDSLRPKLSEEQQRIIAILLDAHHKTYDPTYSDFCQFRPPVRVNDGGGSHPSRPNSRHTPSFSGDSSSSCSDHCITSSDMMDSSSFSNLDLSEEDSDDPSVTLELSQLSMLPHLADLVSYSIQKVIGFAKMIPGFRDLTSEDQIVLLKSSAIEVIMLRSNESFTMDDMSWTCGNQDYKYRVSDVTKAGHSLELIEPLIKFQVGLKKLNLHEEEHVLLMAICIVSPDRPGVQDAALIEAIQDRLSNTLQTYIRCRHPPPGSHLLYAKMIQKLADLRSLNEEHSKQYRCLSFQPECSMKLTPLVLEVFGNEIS
Method in brief: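 PolarScreen VDR competitor fluorescence polarization assay with compounds at 1 μM in triplicate. Read-out used 535 nm excitation and 590 nm emission filters.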

LTC-14 [5] = assay: Inhibition of rat LTC-14 cells interaction with DSL-6A/C1 cells in conditioned media assessed as inhibition of POSTN protein expression at 0.5 uM measured after 24 hrs by Western blot analysis; type: functional, cell-based
Method in brief: (§1)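 LTC-14 cells were treated for 24 h with DSL-6A/C1 conditioned medium plus compound (0.5 μM). Proteins were separated on 10% SDS-PAGE, transferred to PVDF and probed with rabbit anti-PDGF-A or anti-POSTN, with β-actin as loading reference.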

Vitamin D3 receptor = molecular target: T2, Vitamin D3 receptor (Homo sapiens, UniProt P11473); assay: Binding affinity to VDR (unknown origin) by fluorescence polarization assay
T2 sequence (P11473 whole entry): T1 sequence (whole entry)
Method in brief: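 Competitive VDR binding was measured by PolarScreen fluorescence polarization, in triplicate.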

LTC-14 [6] = assay: Inhibition of rat LTC-14 cells interaction with DSL-6A/C1 cells in conditioned media assessed as inhibition of PDGF-A protein expression at 0.5 uM measured after 24 hrs by Western blot analysis; type: functional, cell-based; method in brief: as §1
LTC-14 [7] = assay: Inhibition of rat LTC-14 cell activation assessed decrease in TGF-beta1 induced Colla1 mRNA expression at 0.5 uM incubated for 24 hrs by q-PCR analysis; type: functional
Method in brief: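 Immortalized rat PSC line LTC-14, about 1×10^5 cells per well, was grown 24 h at 37 °C in 5% CO2. Cells then received compound (0.5 μM) plus TGF-β1 for 24 h; TGF-β1 is stated as 0.5 ng/mL in the text and 5 ng/mL in the methods. Col1a1 and Acta2 mRNA were measured by RT-qPCR. Mean ± SD versus TGF-β1 alone.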

[8] = Cytotoxicity against rat DSL-6A/C1 cells assessed as reduction in cell proliferation at 0.5 uM incubated for 24 hrs by MTT assay; type: cell-based; conditions: dsl-6a/c1, 24 h
[9] = Cytotoxicity against rat LTC-14 cells assessed as reduction in cell proliferation incubated for 24 hrs by MTT assay; type: cell-based; conditions: LTC-14, 24 h
DSL-6A/C1 [10] = assay: Potentiation of gemcitabine-induced antitumor activity against luciferase-tagged rat DSL-6A/C1 cells and GFP-tagged LTC-14 cells co-inoculated in orthotropic xenograft BALB/c nude mouse model of pancreatic cancer assessed as decrease in density of tumor tissue at 500 ug/kg, ip administered once every 3 days for 12 days coadministered with gemcitabine at 100 mg/kg and measured after 3 days post last dose by hematoxylin and eosin staining based assay; type: functional, organism-based; conditions: dose 500.0 µg/kg, time 12.0 day
Method in brief: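 In the same orthotopic co-inoculation model, mice received gemcitabine 100 mg/kg ip every 3 days plus compound 500 μg/kg ip for 12 days. Animals were sacrificed 3 days after the last dose. Pancreatic tumour sections were stained with H&E for tissue structure and with Masson's trichrome for collagen deposition, imaged at ×100.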

CCn1cc(C(CC)(CC)c2ccc(OCC(C)O)c(C)c2)cc1C(=O)NCCN1CCN(C)CC1 (stereo unspecified)
inhibition (LTC-14 [1]): Active
inhibition (LTC-14 [2]): Active
Activity (DSL-6A/C1 [3]): inactive
RBA [4]: 89%
inhibition (LTC-14 [5]): Active
IC50 (Vitamin D3 receptor): 57.2 nM
inhibition (LTC-14 [6]): Active
inhibition (LTC-14 [7]): Active
Activity [8]: Non-Toxic
IC50 [9]: > 10 µM
Activity (DSL-6A/C1 [10]): Active
